From ChEMBL document CHEMBL1148153, “New 3-O-acyl betulinic acids from Strychnos vanprukii Craib” (J Nat Prod, 2004)

How the values were obtained:
[1] = Cytotoxicity against human HOG.R5 cells at 40 ug/ml after 4 days; format: cell-based; details: 96 h
In short: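 HOG.R5 cultures run in parallel with the infection assay, given identical test-agent concentrations with virus omitted. After 4 days, viability monitored by microscopic and fluorometric measurement and CC50 derived.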

[2] = tested on: CEM-SS; assay: Cytotoxicity against human CEM-SS cells at 40 ug/ml after 6 days by MTS assay; format: cell-based; details: 144 h
In short: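 Run alongside the CPE assay as uninfected toxicity controls. CEM-SS cells at (2-3) × 10^4 cells/mL in RPMI 1640 with 10% heat-inactivated FBS and 4 mM L-glutamine, plus compound without virus. After 6 days at 37 °C, MTS/PES added (final 317 µg/mL and 50 µM) for 4 h. Absorbance at 490/650 nm gives % viability and CC50.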

[3] = tested on: Human immunodeficiency virus 1; assay: Antiviral activity against HIV1 3B infected in human CEM-SS cells assessed as inhibition of virus-induced cytopathic effect after 6 days by MTS assay; format: functional; details: for EC50: Human immunodeficiency virus 1, 3B, 144 h, read-out: ED50 (the source's name)
In short: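 CEM-SS cells split 1:2 the day before, then washed and resuspended at (2-3) × 10^4 cells/mL in RPMI 1640 with 10% heat-inactivated FBS, 4 mM L-glutamine, penicillin/streptomycin. Compounds diluted in complete medium. HIV-1 IIIB added at ~2 ng p24/mL (MOI ~0.4). Incubated 6 days at 37 °C, 5% CO2. MTS/PES added (final 317 µg/mL and 50 µM) for 4 h. Read at 490/650 nm as % CPE reduction; five-concentration dose-response.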

[4] = tested on: Human immunodeficiency virus 1; assay: Antiviral activity against HIV1 3B infected in human HOG.R5 cells after 4 days; format: functional, organism-based; details: Human immunodeficiency virus 1, 3B, HOG.R5, 96 h
In short: (§1)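 GFP reporter HOG.R5 cells in microtiter wells infected with HIV-1 IIIB (2.5 ng/mL p24) with test agent present. Fluorescence read after 4 days. Selectivity index taken as CC50 in uninfected parallel HOG.R5 cultures divided by antiviral IC50.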

[5] = tested on: HUVEC; assay: Cytotoxicity against HUVEC cells; format: functional; details: Homo sapiens, read-out: ED50 (the source's name)
[6] = Cytotoxicity against human HOG.R5 cells after 4 days; format: cell-based
In short: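 GFP-based HOG.R5 reporter cells in microtiter wells treated with compounds without virus, in parallel with HIV-1 IIIB-infected (2.5 ng/mL p24) cultures. After 4 days, viability judged by combined microscopic and fluorometric measurement. CC50 = concentration mediating 50% cytotoxicity.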

[7] = Selectivity index, ratio of CC50 for human HOG.R5 cells to IC50 for HIV1 3B; format: functional; in short: as §1
[8] = Cytotoxicity against human CEM-SS cells after 6 days by MTS assay; format: cell-based
In short: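 CEM-SS cells split 1:2 the day before, then washed and resuspended at (2-3) × 10^4 cells/mL in RPMI 1640 with 10% heat-inactivated FBS, 4 mM L-glutamine, penicillin/streptomycin. Compounds diluted in complete medium, virus omitted (toxicity controls). 6 days at 37 °C, 5% CO2; MTS/PES added (final 317 µg/mL and 50 µM), 4 h further, A490/650. CC50 = 50% cytotoxic concentration.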

[9] = tested on: Lu1; assay: Cytotoxicity against human Lu1 cells; format: functional; details: read-out: ED50 (the source's name)
[10] = tested on: Col2; assay: Cytotoxicity against human Col2 cells; format: functional; details: read-out: ED50 (the source's name)
[11] = tested on: KB; assay: Cytotoxicity against human KB cells; format: functional; details: read-out: ED50 (the source's name)
[12] = tested on: LNCaP; assay: Cytotoxicity against human LNCAP cells; format: functional; details: read-out: ED50 (the source's name)
[13] = tested on: SK-MEL-2; assay: Cytotoxicity against human SK-MEL-2 cells; format: functional; details: read-out: ED50 (the source's name)
[14] = Selectivity index, ratio of CC50 for human CEM-SS cells to IC50 for HIV1 3B; format: functional
In short: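 CEM-SS cells at (2-3) × 10^4 cells/mL in RPMI 1640/10% FBS infected with HIV-1 IIIB (~2 ng p24/mL, MOI ~0.4) in presence of compounds. After 6 days at 37 °C, viability by MTS/PES reduction (4 h, A490/650). ED50 is 50% cytoprotection against viral CPE. SI = CC50 in uninfected parallel cells / ED50.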

[15] = tested on: Human immunodeficiency virus 1; assay: Antiviral activity against HIV1 3B infected in human CEM-SS cells assessed as inhibition of virus-induced cytopathic effect at 2.7 uM after 6 days by MTS assay; format: functional; details: Human immunodeficiency virus 1, 3B, 144 h
In short: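 CEM-SS cells split 1:2 the day before, then washed and resuspended at (2-3) × 10^4 cells/mL in RPMI 1640 with 10% heat-inactivated FBS, glutamine and antibiotics. Infected with HIV-1 IIIB (~2 ng p24/mL, MOI ~0.4) alongside test agent. Incubated 6 days at 37 °C, 5% CO2. MTS/PES added (final 317 µg/mL and 50 µM) for 4 h. Absorbance read at 490/650 nm and reported as % CPE reduction.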

| SMILES | Activity [1] | Activity [2] | EC50 [3] [µM] | IC50 [4] [µM] | EC50 [5] [µM] | CC50 at 96 h [6] [µM] | Ratio CC50/IC50 [7] | CC50 at 144 h [8] [µM] | EC50 [9] [µM] | EC50 [10] [µM] | EC50 [11] [µM] | EC50 [12] [µM] | EC50 [13] [µM] | Activity [3] | Ratio CC50/IC50 [14] | inhibition at 2.7 µM [15] [%] |
| --- | --- | --- | --- | --- | --- | --- | --- | --- | --- | --- | --- | --- | --- | --- | --- | --- |
| Cc1c(O)cccc1C(=O)N[C@@H](CSc1ccccc1)[C@H](O)CN1C[C@H]2CCCC[C@H]2C[C@H]1C(=O)NC(C)(C)C | Non-toxic | Non-toxic | 0.03 | 0.09 | – | – | – | – | – | – | – | – | – | – | – | – |
| C=C(C)[C@@H]1CC[C@]2(C(=O)O)CC[C@]3(C)[C@H](CC[C@@H]4[C@@]5(C)CC[C@H](OC(=O)/C=C\c6ccc(O)cc6)C(C)(C)[C@@H]5CC[C@]43C)[C@@H]12 | – | – | – | 8 | 6.8 | 15.9 | 2 | < 1.7 | 11 | 6 | 4.3 | 3.2 | 3.8 | Toxic | – | – |
| C=C(C)[C@@H]1CC[C@]2(C(=O)O)CC[C@]3(C)[C@H](CC[C@@H]4[C@@]5(C)CC[C@H](O)C(C)(C)[C@@H]5CC[C@]43C)[C@@H]12 [BETULINIC ACID] | – | – | 2 | 3.1 | 28.7 | 16.7 | 5 | 5.9 | 40.6 | 43.9 | 35.7 | 27.4 | 1.3 | – | 3 | – |
| C=C(C)[C@@H]1CC[C@]2(C(=O)O)CC[C@]3(C)[C@H](CC[C@@H]4[C@@]5(C)CC[C@H](OC(=O)/C=C/c6ccc(O)cc6)C(C)(C)[C@@H]5CC[C@]43C)[C@@H]12 | – | – | – | 5.6 | 5.3 | 14.3 | 3 | < 1.7 | 12.1 | 6.6 | 5.5 | 5.7 | 4.2 | Toxic | – | – |
| CC(C)Nc1cccnc1N1CCN(C(=O)c2cc3cc(NS(C)(=O)=O)ccc3[nH]2)CC1.CS(=O)(=O)O [DELAVIRDINE MESYLATE] | Non-toxic | Non-toxic | 0.06 | 0.02 | – | – | – | – | – | – | – | – | – | – | – | – |
| C[C@H]1[C@H](C)CC[C@]2(C(=O)O)CC[C@]3(C)C(=CC[C@@H]4[C@@]5(C)CC[C@H](O)C(C)(C)[C@@H]5CC[C@]43C)[C@H]12 [URSOLIC ACID] | – | – | – | 14.4 | – | 15.4 | 1 | 21.9 | – | – | – | – | – | – | – | 22 |
| C=C(C)[C@@H]1CC[C@]2(C(=O)O)CC[C@]3(C)[C@H](CC[C@@H]4[C@@]5(C)CC[C@H](OC(=O)/C=C\c6ccc(O)c(OC)c6)C(C)(C)[C@@H]5CC[C@]43C)[C@@H]12 | – | – | – | 11.1 | 6.2 | 22.2 | 2 | < 1.6 | 15.7 | 7.4 | 5.4 | 5.2 | 3.8 | Toxic | – | – |
| Nc1ccn([C@@H]2CS[C@H](CO)O2)c(=O)n1 [LAMIVUDINE] | Non-toxic | Non-toxic | 0.36 | – | – | – | – | – | – | – | – | – | – | – | – | – |
| C=C(C)[C@@H]1CC[C@]2(C(=O)O)CC[C@]3(C)[C@H](CC[C@@H]4[C@@]5(C)CC[C@H](OC(=O)/C=C/c6ccc(O)c(OC)c6)C(C)(C)[C@@H]5CC[C@]43C)[C@@H]12 | – | – | – | 5.1 | 9.5 | 13.4 | 3 | < 1.6 | 8.5 | 5.4 | 2.5 | 3.2 | 3.8 | Toxic | – | – |
| CCCc1cc(=O)oc2c3c(c4c(c12)OC(C)(C)C=C4)O[C@H](C)[C@@H](C)[C@@H]3O [CALANOLIDE A] | Non-toxic | Non-toxic | 0.31 | 0.07 | – | – | – | – | – | – | – | – | – | – | – | – |
